Measured values published in ChEMBL document CHEMBL2311425, “Histone deacetylase (HDAC) inhibitors with a novel connecting unit linker region reveal a selectivity profile for HDAC4 and HDAC5 with improved activity against chemoresistant cancer cells” (J Med Chem, 2013).

What was measured:
[1] = test system: CAL-27; assay: Potentiation of 2.5 uM cisplatin-induced toxicity in 1 uM cisplatin resistant human CAL27 cells at 1.5 uM pretreated for 48 hrs followed by 1 uM cisplatin treatment by MTT assay; format: functional
[2] = test system: A2780; assay: Potentiation of 1 uM cisplatin-induced toxicity in 5 uM cisplatin resistant human A2780 cells at 1 uM pretreated for 48 hrs followed by 5 uM cisplatin treatment by MTT assay; format: functional
[3] = test system: CAL-27; assay: Potentiation of 1 uM cisplatin-induced toxicity in 1 uM cisplatin resistant human CAL27 cells at 1 uM pretreated for 48 hrs followed by 1 uM cisplatin treatment by MTT assay; format: functional
[4] = test system: KYSE-510; assay: Potentiation of 0.5 uM cisplatin-induced toxicity in 0.5 uM cisplatin resistant human KYSE-510 cells at 1 uM pretreated for 48 hrs followed by 0.5 uM cisplatin treatment by MTT assay; format: functional
[5] = test system: A2780; assay: Potentiation of 1 uM cisplatin-induced toxicity in 5 uM cisplatin resistant human A2780 cells at 0.25 uM pretreated for 48 hrs followed by 5 uM cisplatin treatment by MTT assay; format: functional
[6] = test system: KYSE-510; assay: Potentiation of 0.5 uM cisplatin-induced toxicity in 0.5 uM cisplatin resistant human KYSE-510 cells at 0.25 uM pretreated for 48 hrs followed by 0.5 uM cisplatin treatment by MTT assay; format: functional
[7] = test system: CAL-27; assay: Potentiation of 1 uM cisplatin-induced toxicity in 1 uM cisplatin resistant human CAL27 cells at 1.5 uM pretreated for 48 hrs followed by 1 uM cisplatin treatment by MTT assay; format: functional
[8] = test system: A2780; assay: Potentiation of cisplatin-induced toxicity in cisplatin resistant human A2780 cells at 1 uM pretreated for 48 hrs followed by cisplatin treatment by MTT assay; format: functional
In short: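 Resistant sublines pretreated 48 h with 1 μM HDAC inhibitor, then cisplatin over a concentration range for 72 h; MTT viability read at 544/690 nm. Cisplatin IC50 from four-parameter logistic fit of pooled data (≥3 experiments, triplicate); shift factor = IC50 of cisplatin alone divided by IC50 of the combination.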

[9] = molecular target: Histone deacetylase 4 (Homo sapiens, UniProt P56524); assay: Inhibition of human HDAC4 by fluorescence assay
[10] = molecular target: Histone deacetylase; assay: Inhibition of HDAC in cisplatin sensitive human KYSE-510 cells after 18 hrs by fluorescence assay; format: cell-based
[11] = molecular target: Histone deacetylase; assay: Inhibition of HDAC in cisplatin sensitive human CAL27 cells after 18 hrs by fluorescence assay; format: cell-based; conditions: cal-27
[12] = test system: CAL-27; assay: Cytotoxicity against cisplatin resistant human CAL27 cells after 72 hrs by MTT assay; format: functional, cell-based; conditions: CAL-27, 72 h
[13] = test system: MDA-MB-231; assay: Cytotoxicity against cisplatin resistant human MDA-MB-231 cells after 72 hrs by MTT assay; format: functional, cell-based; conditions: MDA-MB-231, 72 h
[14] = molecular target: Histone deacetylase; assay: Inhibition of HDAC in cisplatin resistant human A2780 cells after 18 hrs by fluorescence assay; format: cell-based
[15] = test system: A2780; assay: Potentiation of 20 uM cisplatin-induced toxicity in 5 uM cisplatin resistant human A2780 cells at 1.5 uM pretreated for 48 hrs followed by 5 uM cisplatin treatment by MTT assay; format: functional
[16] = test system: A2780; assay: Potentiation of 20 uM cisplatin-induced toxicity in 5 uM cisplatin resistant human A2780 cells at 1 uM pretreated for 48 hrs followed by 5 uM cisplatin treatment by MTT assay; format: functional
[17] = test system: CAL-27; assay: Potentiation of 45 uM cisplatin-induced toxicity in 1 uM cisplatin resistant human CAL27 cells at 0.5 uM pretreated for 48 hrs followed by 1 uM cisplatin treatment by MTT assay; format: functional
[18] = test system: MDA-MB-231; assay: Potentiation of […] cisplatin-induced toxicity in 1 uM cisplatin resistant human MDA-MB-231 cells at 1.5 uM pretreated for 48 hrs followed by 1 uM cisplatin treatment by MTT assay; format: functional
[19] = test system: A2780; assay: Potentiation of 10 uM cisplatin-induced toxicity in 5 uM cisplatin resistant human A2780 cells at 1.5 uM pretreated for 48 hrs followed by 5 uM cisplatin treatment by MTT assay; format: functional
[20] = test system: A2780; assay: Potentiation of 8 uM cisplatin-induced toxicity in 5 uM cisplatin resistant human A2780 cells at 0.5 uM pretreated for 48 hrs followed by 5 uM cisplatin treatment by MTT assay; format: functional
[21] = test system: KYSE-510; assay: Potentiation of 1 uM cisplatin-induced toxicity in 0.5 uM cisplatin resistant human KYSE-510 cells at 0.5 uM pretreated for 48 hrs followed by 0.5 uM cisplatin treatment by MTT assay; format: functional
[22] = test system: CAL-27; assay: Potentiation of 5 uM cisplatin-induced toxicity in 1 uM cisplatin resistant human CAL27 cells at 1 uM pretreated for 48 hrs followed by 1 uM cisplatin treatment by MTT assay; format: functional
[23] = test system: A2780 CisR (Homo sapiens); assay: cells; conditions: 72 h

Sequence of Histone deacetylase 4 (P56524 whole entry): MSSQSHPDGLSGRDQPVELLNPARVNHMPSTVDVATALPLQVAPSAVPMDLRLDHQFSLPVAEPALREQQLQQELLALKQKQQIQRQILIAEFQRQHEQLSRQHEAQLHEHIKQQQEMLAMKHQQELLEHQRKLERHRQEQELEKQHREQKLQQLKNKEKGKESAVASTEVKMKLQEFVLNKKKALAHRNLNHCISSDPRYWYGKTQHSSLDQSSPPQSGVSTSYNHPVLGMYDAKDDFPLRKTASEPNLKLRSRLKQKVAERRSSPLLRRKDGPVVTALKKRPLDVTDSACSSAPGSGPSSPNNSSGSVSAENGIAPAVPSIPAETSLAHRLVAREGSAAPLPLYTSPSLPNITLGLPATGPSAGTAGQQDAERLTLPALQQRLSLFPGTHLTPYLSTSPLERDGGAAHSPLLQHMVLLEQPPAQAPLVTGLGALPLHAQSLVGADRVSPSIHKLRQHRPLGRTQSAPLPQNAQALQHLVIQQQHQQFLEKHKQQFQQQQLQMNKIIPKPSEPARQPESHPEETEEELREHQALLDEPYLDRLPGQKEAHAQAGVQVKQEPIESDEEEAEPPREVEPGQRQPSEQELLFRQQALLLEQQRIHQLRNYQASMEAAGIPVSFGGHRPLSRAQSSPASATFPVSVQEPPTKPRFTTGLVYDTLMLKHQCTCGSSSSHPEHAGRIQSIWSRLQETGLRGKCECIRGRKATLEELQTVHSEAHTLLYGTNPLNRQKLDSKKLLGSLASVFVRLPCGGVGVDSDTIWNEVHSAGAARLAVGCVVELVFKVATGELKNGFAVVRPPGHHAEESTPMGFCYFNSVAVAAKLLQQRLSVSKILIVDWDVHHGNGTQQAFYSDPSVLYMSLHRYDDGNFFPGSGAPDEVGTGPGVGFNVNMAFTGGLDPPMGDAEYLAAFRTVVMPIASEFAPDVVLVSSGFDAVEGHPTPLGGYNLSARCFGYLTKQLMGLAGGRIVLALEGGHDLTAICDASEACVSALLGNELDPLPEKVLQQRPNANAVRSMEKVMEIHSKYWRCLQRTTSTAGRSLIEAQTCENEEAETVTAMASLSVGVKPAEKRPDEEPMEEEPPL

SMILES: Cc1cc(C)cc(C(=O)NOCCCCCC(=O)NO)c1
- Activity [1]: Dose-dependent effect
- fractional inhibitory concentration index (FICI) [1]: 0.34
- Activity [2]: Dose-dependent effect
- fractional inhibitory concentration index (FICI) [2]: 0.82
- Activity [3]: Dose-dependent effect
- Activity [4]: Dose-dependent effect
- fractional inhibitory concentration index (FICI) [4]: 0.08
- Activity [5]: Dose-dependent effect
- Activity [6]: Dose-dependent effect
- fractional inhibitory concentration index (FICI) [6]: 0.18
- Activity [7]: Dose-dependent effect
- fractional inhibitory concentration index (FICI) [7]: 0.48
- Activity [8]: Dose-dependent effect
- fold change (FC) [8]: 4.02
- IC50 [9]: 11.9 nM
- IC50 [10]: 1000 nM
- IC50 [11]: 360 nM
- IC50 [12]: 1810 nM
- IC50 [13]: 1680 nM
- IC50 [14]: 320 nM
- Activity [15]: Dose-dependent effect
- fractional inhibitory concentration index (FICI) [15]: 0.64
- Activity [16]: Dose-dependent effect
- fractional inhibitory concentration index (FICI) [16]: 0.49
- Activity [17]: Dose-dependent effect
- fractional inhibitory concentration index (FICI) [17]: 0.31
- Activity [18]: Dose-dependent effect
- fractional inhibitory concentration index (FICI) [18]: 0.8
- Activity [19]: Dose-dependent effect
- fractional inhibitory concentration index (FICI) [19]: 0.68
- Activity [20]: Dose-dependent effect
- fractional inhibitory concentration index (FICI) [20]: 0.66
- Activity [21]: Dose-dependent effect
- fractional inhibitory concentration index (FICI) [21]: 0.08
- Activity [22]: Dose-dependent effect
- fractional inhibitory concentration index (FICI) [22]: 0.26
- IC50 [23]: 320 nM
